These results are taken from paper PMC5357090 (Saudi Pharmaceutical Journal : SPJ, 2016).

In experiment [1] the test system is MCF-7. Description: In vitro anticancer activity, MTT assay, MCF-7. The class given is cell-based. The conditions noted are these: for IC50: Homo sapiens, MCF7, 48 h, read-out: IC50 MCF-7; for anticancer activity against MCF-7 cells (in words): MTT, 48 h exposure, compared with the standard cisplatin.
For experiment [2], the system named is α-amylase. The experiment in a line: α-Amylase assay. In kind it is biochemical. Conditions: compared to the standard acarbose; 50-1000 μm. Put shortly:
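α-Amylase was used at 0.1 mg/mL in PBS (0.02 mol/L, pH 6.8). Enzyme was preincubated with the test solution at 37 °C for 5 min. The reaction was started with 1.0% (w/v) starch. It was stopped with DNS reagent (1% dinitrosalicylic acid, 0.05% Na2SO3, 1% NaOH), then heated at 100 °C for 5 min and cooled to room temperature. Absorbance was read at 540 nm.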

Experiment [3] deals with HeLa. The experiment in a line: In vitro anticancer activity, MTT assay, HeLa. In kind it is cell-based, human. The conditions noted are these: for IC50: Homo sapiens, HeLa, 48 h; for anticancer activity against HeLa cells (in words): MTT, 48 h exposure, compared with the standard cisplatin. Put shortly:
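HeLa cells came from NCCS and were kept in MEM with 10% FBS at 37 °C and 5% CO2. Cells were seeded at 10,000/well in 5% FBS medium and left 24 h to attach. DMSO solutions were diluted in serum-free medium to 6.25–100 µM (five concentrations) and applied for 48 h, in triplicate. MTT was added for 4 h at 37 °C, formazan dissolved in DMSO, and A570 read. % inhibition was taken against untreated control. IC50 came from nonlinear regression against log concentration.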

The mark [4] stands for this setting: read-out: IC50 values, range over MCF-7 and HeLa cells.

Molecules are shown by their SMILES. Read-outs that look alike come from different tables or passages of the source.

In the case of `O=C(Nc1ccc(F)cc1)Nc1cccc(-c2nnc(C3CCCCC3)o2)c1` [Compound 6a, 1-[3-(5-Cyclohexyl-[1,3,4]oxadiazol-2-yl)-phenyl]-3-(4-fluoro-phenyl)-urea], in experiment [1], the IC50 came out at 81.6 µM and the “anticancer activity against MCF-7 cells (in words)” value is reported as “good activity”. The “inhibitory activity against α-amylase (in words)” value (shortened to “inhibitory activity”) in experiment [2] is given as “moderate activities”. The IC50 in experiment [3] (read-out: IC50 HeLa) stood at 79.7 µM. In experiment [3], the “anticancer activity against HeLa cells (in words)” value was “good activity”.

Consider `Cc1ccc(NC(=O)Nc2cccc(-c3nnc(C4CCCCC4)o3)c2)cc1` [Compound 6b, 1-[3-(5-Cyclohexyl-[1,3,4]oxadiazol-2-yl)-phenyl]-3-p-tolyl-urea], for which the IC50 in experiment [1] is 23.5 µM; in experiment [3] (read-out: IC50 HeLa), 30.4 µM; in experiment [3] (setting [4]), 23.5 to 45.6 µM. Further, the “anticancer activity against MCF-7 cells (in words)” value in experiment [1] was “significant activity”. In addition, the “inhibitory activity” value in experiment [2] is “moderate activities”. For the same compound, the “anticancer activity against HeLa cells (in words)” value in experiment [3] is recorded as “significant activity”.

Regarding `COc1cccc(NC(=O)Nc2cccc(-c3nnc(C4CCCCC4)o3)c2)c1` [Compound 6c, 1-[3-(5-Cyclohexyl-[1,3,4]oxadiazol-2-yl)-phenyl]-3-(3-methoxy-phenyl)-urea], the IC50 in experiment [1] is 28.6 µM; in experiment [3] (read-out: IC50 HeLa), 45.6 µM; in experiment [3] (setting [4]), 23.5 to 45.6 µM. Also, the “anticancer activity against MCF-7 cells (in words)” value in experiment [1] is reported as “significant activity”. In addition, in experiment [3], the “anticancer activity against HeLa cells (in words)” value is given as “significant activity”.

With `O=C(Nc1cccc(-c2nnc(C3CCCCC3)o2)c1)c1ccc(Cl)cc1` [Compound 7a, 4-Chloro-N-[3-(5-cyclohexyl-[1,3,4]oxadiazol-2-yl)-phenyl]-benzamide], the IC50 in experiment [1] and in experiment [3] (read-out: IC50 HeLa) was at least 100 µM each time.

For `Cc1ccc(C(=O)Nc2cccc(-c3nnc(C4CCCCC4)o3)c2)cc1` [Compound 7b, N-[3-(5-Cyclohexyl-[1,3,4]oxadiazol-2-yl)-phenyl]-4-methyl-benzamide], the IC50 in experiment [1] and in experiment [3] (read-out: IC50 HeLa) was at least 100 µM throughout.

Consider `O=C(Cc1ccccc1F)Nc1cccc(-c2nnc(C3CCCCC3)o2)c1` [Compound 7c, N-[3-(5-Cyclohexyl-[1,3,4]oxadiazol-2-yl)-phenyl]-2-(2-fluoro-phenyl)acetamide], for which, in experiment [1], the IC50 worked out at 78.3 µM and the “anticancer activity against MCF-7 cells (in words)” value was “good activity”. Also, the half-inhibitory concentration (IC50) in experiment [3] (read-out: IC50 HeLa) is 80.1 µM. The “anticancer activity against HeLa cells (in words)” value in experiment [3] is given as “good activity”.

For the compound `O=C(Nc1cccc(-c2nnc(C3CCCCC3)o2)c1)c1cc(F)cc(F)c1` [Compound 7d, N-[3-(5-Cyclohexyl-[1,3,4]oxadiazol-2-yl)-phenyl]-3,5-difluoro-benzamide], the results for the IC50 in experiment [1] and in experiment [3] (read-out: IC50 HeLa) were 62.4 µM and 58.8 µM, respectively. In experiment [1], the “anticancer activity against MCF-7 cells (in words)” value is “good activity”. In addition, the “inhibitory activity” value in experiment [2] was “moderate activities”. In experiment [3], the “anticancer activity against HeLa cells (in words)” value is recorded as “good activity”.

For `O=C(Nc1cccc(-c2nnc(C3CCCCC3)o2)c1)c1cnccn1` [Compound 7e, Pyrazine-2-carboxylic acid [3-(5-cyclohexyl-[1,3,4]oxadiazol-2-yl)-phenyl]-amide], the IC50 in experiment [1] and in experiment [3] (read-out: IC50 HeLa) was at least 100 µM each time. Also, the “inhibitory activity” value in experiment [2] is “moderate activities”.

`O=C(Cc1c[nH]c2ccccc12)Nc1cccc(-c2nnc(C3CCCCC3)o2)c1` [Compound 7f, N-[3-(5-Cyclohexyl-[1,3,4]oxadiazol-2-yl)-phenyl]-2-(1H-indol-3-yl)-acetamide]: the values for the IC50 in experiment [1] and in experiment [3] (read-out: IC50 HeLa) were at least 100 µM and 100 µM, respectively. Also, in experiment [2], the “inhibitory activity” value is “better than all other compounds”.

With `O=C(Nc1cccc(-c2nnc(C3CCCCC3)o2)c1)C1CCCC1` [Compound 7g, Cyclopentane carboxylic acid [3-(5-cyclohexyl-[1,3,4]oxadiazol-2-yl)-phenyl]-amide], the IC50 in experiment [1] and in experiment [3] (read-out: IC50 HeLa) was at least 100 µM each time. Also, the “inhibitory activity” value in experiment [2] was “moderate activities”.

For the compound `O=C(Nc1cccc(-c2nnc(C3CCCCC3)o2)c1)c1ccco1` [Compound 7h, Furan-2-carboxylic acid [3-(5-cyclohexyl-[1,3,4]oxadiazol-2-yl)-phenyl]-amide], the IC50 in experiment [1] and in experiment [3] (read-out: IC50 HeLa) was at least 100 µM throughout.

Turning to `O=C(C=Cc1ccco1)Nc1cccc(-c2nnc(C3CCCCC3)o2)c1` [Compound 7i, N-[3-(5-Cyclohexyl-[1,3,4]oxadiazol-2-yl)-phenyl]-3-furan-2-yl-acrylamide], the IC50 in experiment [1] and in experiment [3] (read-out: IC50 HeLa) was at least 100 µM throughout.

As to `Cc1ccc(S(=O)(=O)Nc2cccc(-c3nnc(C4CCCCC4)o3)c2)cc1` [Compound 8a, N-[3-(5-Cyclohexyl-[1,3,4]oxadiazol-2-yl)-phenyl]-4-methyl-benzenesulphonamide], the IC50 in experiment [1] and in experiment [3] (read-out: IC50 HeLa) was at least 100 µM throughout.

On to `CC(C)(C)c1ccc(S(=O)(=O)Nc2cccc(-c3nnc(C4CCCCC4)o3)c2)cc1` [Compound 8b, 4-tert-Butyl-N-[3-(5-cyclohexyl-[1,3,4]oxadiazol-2-yl)-phenyl]-benzenesulphonamide], for which, in experiment [1], the IC50 is 60.9 µM and the “anticancer activity against MCF-7 cells (in words)” value is recorded as “good activity”. Besides, the IC50 in experiment [3] (read-out: IC50 HeLa) turned out to be 62.9 µM. Besides, the “anticancer activity against HeLa cells (in words)” value in experiment [3] is on record as “good activity”.

For the compound `O=S(=O)(Nc1cccc(-c2nnc(C3CCCCC3)o2)c1)c1cc(Cl)cc(Cl)c1` [Compound 8c, 3,5-Dichloro-N-[3-(5-cyclohexyl-[1,3,4]oxadiazol-2-yl)-phenyl]-benzenesulphonamide], the IC50 in experiment [1] and in experiment [3] (read-out: IC50 HeLa) was at least 100 µM in each case. Further, the “inhibitory activity” value in experiment [2] is listed as “better than all other compounds”.
